Test results from ChEMBL document CHEMBL1122366, “Potential antiatherosclerotic agents. 3. Substituted benzoic and non benzoic acid analogues of cetaben” (1983).

Legend:
[1] = target: T1, Sterol O-acyltransferase 1 (Rattus norvegicus) (UniProt O70536); assay: In vitro inhibition of acyl coenzyme A:cholesterol acyltransferase; parameters: concentration or dose not given beside the values; conditions: concentration not given here
T1 sequence (whole entry): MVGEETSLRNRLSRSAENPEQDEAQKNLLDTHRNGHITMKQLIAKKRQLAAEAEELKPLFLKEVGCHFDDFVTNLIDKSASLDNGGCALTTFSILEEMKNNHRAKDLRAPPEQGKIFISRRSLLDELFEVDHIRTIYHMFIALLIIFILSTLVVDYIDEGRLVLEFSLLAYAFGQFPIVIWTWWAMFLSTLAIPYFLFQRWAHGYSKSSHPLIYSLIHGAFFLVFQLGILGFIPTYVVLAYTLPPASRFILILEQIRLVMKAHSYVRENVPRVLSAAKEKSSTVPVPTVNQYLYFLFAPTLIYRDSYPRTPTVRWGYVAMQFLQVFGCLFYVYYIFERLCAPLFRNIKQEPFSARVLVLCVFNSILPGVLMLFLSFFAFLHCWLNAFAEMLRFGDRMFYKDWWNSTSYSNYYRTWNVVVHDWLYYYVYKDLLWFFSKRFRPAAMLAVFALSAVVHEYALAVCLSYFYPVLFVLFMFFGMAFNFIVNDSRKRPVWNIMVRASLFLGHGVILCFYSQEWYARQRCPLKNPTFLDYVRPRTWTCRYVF
Outline: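 Enzyme fatty acyl-CoA:cholesterol acyltransferase (ACAT), assayed in vitro at a single drug concentration of 5.2 μg/mL. The value is the mean percent inhibition of enzyme activity.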

Rattus norvegicus [2] = assay: In vivo triglyceride lowering activity when dosed at 0.03 % of the diet; format: functional
Outline: (§1)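 Normal rats were dosed in the diet. Serum sterol and triglyceride levels were measured and expressed as the mean percent of control values. Significance versus control was reported at p < 0.05, 0.01 and 0.001.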

Rattus norvegicus [3] = assay: In vivo sterol lowering activity when dosed as 0.01 % of the diet; format: functional; outline: as §1
Rattus norvegicus [4] = assay: In vivo sterol lowering activity when dosed as 0.03 % of the diet; format: functional; outline: as §1
Rattus norvegicus [5] = assay: In vivo sterol lowering activity at dose of 0.10 % of the diet; format: functional; outline: as §1
Rattus norvegicus [6] = assay: In vivo triglyceride lowering activity when dosed as 0.01 % of the diet; format: functional; outline: as §1
Rattus norvegicus [7] = assay: In vivo triglyceride lowering activity dosed at 0.10 % of the diet.; format: functional; outline: as §1

Structure (SMILES)	inhibition [1] [%]	serum triglyceride level, percent of control (Rattus norvegicus [2]) [%]	serum sterol level, % of control (Rattus norvegicus [3]) [%]	serum sterol level, percent of control (Rattus norvegicus [4]) [%]	serum sterol level, percent of control (Rattus norvegicus [5]) [%]	serum triglyceride level, percent of control (Rattus norvegicus [6]) [%]	serum triglyceride, percent of control (Rattus norvegicus [7]) [%]	Diet (Rattus norvegicus [2]) [%]
CCCCCCCCCCCCCCCCNc1ccc(C(=O)C(C)C(=O)OCC)cc1 (stereo not drawn)	21	88	100	87	<73	87	<66	–
CCCCCCCCCCCCCCCCNc1ccc(C2=NCCO2)cc1	0	94	100	100	86	103	76	–
CCCCCCCCCCCCCCCCNc1cc(C(=O)[O-])c(C(=O)[O-])c(C(=O)[O-])c1.[Na+].[Na+].[Na+]	< 24	<68	100	100	97	82	93	–
CCCCCCCCCCCCCCCCN(CC)c1ccc(C(=O)O)cc1	–	<63	<74	<60	<86	<78	98	–
CCCCCCCCCCCCCCCCNc1ccc(C#N)cc1	–	71	86	92	96	83	75	–
CCCCCCCCCCCCCCCCNc1ccc(C(=O)NS(=O)(=O)c2ccc(C)cc2)cc1	–	<35	89	<56	<61	<86	<40	–
CCCCCCCCCCCCCCCCNCc1ccc(C(=O)O)cc1	–	91	97	<89	<88	86	96	–

Now from value to molecule, other results behind:

inhibition [1] [%]	Structure (SMILES)	serum triglyceride level, percent of control (Rattus norvegicus [2]) [%]	serum sterol level, % of control (Rattus norvegicus [3]) [%]	serum sterol level, percent of control (Rattus norvegicus [4]) [%]	serum sterol level, percent of control (Rattus norvegicus [5]) [%]	serum triglyceride level, percent of control (Rattus norvegicus [6]) [%]	serum triglyceride, percent of control (Rattus norvegicus [7]) [%]	Diet (Rattus norvegicus [2]) [%]
11	CCCCCCCCCCCCCCCCNc1ccc(C(=O)NS(C)(=O)=O)cc1	<73	94	<84	<87	77	<54	–
< 47	CCCCCCCCCCCCCCCCNc1ccc(C(=O)COC)cc1	85	88	88	91	77	<65	–
0	CCCCCCCCCCCCCCCCNc1ccc(C(=O)OC2COC(c3ccccc3)OC2)cc1 (stereo not drawn)	–	95	91	99	103	78	68
13	CCCCCCCCCCCCCCCCNc1ccc(C(=O)OCC(C)(C)CO)cc1	92	97	93	101	103	101	–
6	CCCCCCCCCCCCCCCCNc1ccc(C(=O)C[S+](C)[O-])cc1 (stereo not drawn)	<55	95	95	–	<64	–	–
